Where “and” joins values, the source holds several entries; their conditions need not be identical. Equal values may be shown once.
Columns and labels:
T47D [1] = assay: Induction of apoptosis in human T47D cells assessed as caspase-3 activation; type: functional, cell-based
Outline: (§1)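 Cells grown in RPMI-1640 + 10% FCS, trypsinized, and resuspended at 0.65 × 10^6 cells/mL. Treated in 384-well plates with 0.005–10 µM final compound (1% DMSO) for 24 h. N-(Ac-DEVD)-N'-ethoxycarbonyl-R110 substrate was then added, and fluorescence (ex 485/em 525 nm) was read at 0 and 3 h. Activity is the net RFU ratio of test to control. EC50 from a sigmoidal fit at 50% maximal response; mean of ≥3 experiments ± SEM.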

HCT-116 [2] = assay: Induction of apoptosis in human HCT116 cells assessed as caspase-3 activation; type: functional, cell-based; outline: as §1
SNU-398 [3] = assay: Induction of apoptosis in human SNU398 cells assessed as caspase-3 activation; type: functional, cell-based; outline: as §1
T47D [4] = assay: Antiproliferation activity against human T47D cells; type: functional
Outline: (§2)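 Cells in RPMI-1640 + 10% FCS, 5% CO2, 37 °C. Seeded at 4.4 × 10^4 cells/mL in 96-well plates and exposed to compound at 0.001–10 µM final (1% DMSO) for 48 h at 37 °C. Viability read by CellTiter-Glo luminescence. A 0.5 h plate gave the initial-cell baseline and untreated wells gave maximal proliferation. GI50 is the mean of ≥3 experiments ± SEM.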

HCT-116 [5] = assay: Antiproliferation activity against human HCT116 cells; type: functional; outline: as §2
SNU-398 [6] = assay: Antiproliferation activity against human SNU398 cells; type: functional; outline: as §2
T47D [7] = assay: Induction of apoptosis in human T47D cells assessed as accumulation at S phase at […] after 24 hrs; type: functional
Outline: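 T47D cells treated with 50 nM compound, or DMSO as control, for 24 h or 48 h at 37 °C. Cells then stained with propidium iodide and analysed by flow cytometry for DNA-content histograms. Sub-diploid DNA content was taken to indicate apoptotic cells.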

Structure (SMILES) | EC50 (T47D [1]) | EC50 (HCT-116 [2]) | EC50 (SNU-398 [3]) | GI50 (T47D [4]) | GI50 (HCT-116 [5]) | GI50 (SNU-398 [6]) | Activity (T47D [7])
CC(=O)c1ccc(Oc2c3ccccc3nc3c2c(C)nn3C)cc1 | > 10000 nM | > 10000 nM | > 10000 nM |  |  |  | 
Cc1nn(C)c2nc3ccccc3c(Nc3ccc(C(N)=O)cc3)c12 | > 10000 nM | > 10000 nM | > 10000 nM |  |  |  | 
CCC(=O)c1ccc(Nc2c3cccc([N+](=O)[O-])c3nc3c2c(C)nn3C)cc1 | 510 nM | 480 nM | 270 nM |  |  |  | 
COC(=O)c1ccc(Nc2c3ccccc3nc3c2c(C)nn3C)cc1 | 540 nM | 670 nM | 270 nM |  |  |  | 
COc1ccc(Nc2c3ccccc3nc3c2c(C)nn3C)cc1 | 1010 nM | 1250 nM | 480 nM |  |  |  | 
COc1ccc(Nc2c3ccccc3nc3[nH]nc(C)c23)cc1 | > 10000 nM | > 10000 nM | > 10000 nM | > 10000 nM | > 10000 nM | > 10000 nM | 
CC(=O)c1ccc(Nc2c3cc(C)ccc3nc3c2c(C)nn3C)cc1 | > 10000 nM | > 10000 nM | > 10000 nM |  |  |  | 
COc1ccc(Sc2c3ccccc3nc3c2c(C)nn3C)cc1 | 5470 nM | 6670 nM | 4990 nM |  |  |  | 
CC(=O)c1ccc(Nc2c3ccccc3nc3c2cnn3C)cc1 | 1150 nM | 1360 nM | 730 nM |  |  |  | 
COc1cccc(Nc2c3ccccc3nc3c2c(C)nn3C)c1 | 7260 nM | > 10000 nM | > 10000 nM |  |  |  | 
CC(=O)c1ccc(Nc2c3cccc(C)c3nc3c2c(C)nn3C)cc1 | 1110 nM | 940 nM | 660 nM |  |  |  | 
CCC(=O)c1ccc(Nc2c3ccccc3nc3c2c(C)nn3CC)cc1 | 210 nM | 190 nM | 150 nM |  |  |  | 
Cc1nn(C)c2nc3ccccc3c(Nc3ccc(C(=O)C(C)C)cc3)c12 | 440 nM | 390 nM | 240 nM |  |  |  | 
CCC(O)c1ccc(Nc2c3ccccc3nc3c2c(C)nn3C)cc1 (stereo not drawn) | 140 nM | 330 nM | 53 nM | 590 nM | 930 nM | 140 nM | 
CC(=O)c1ccc(Nc2c3ccccc3nc3c2c(C)nn3C)cc1 | 520 nM | 660 nM | 270 nM |  |  |  | 
CCC(=O)c1ccc(Nc2c3ccccc3nc3c2c(C)nn3C)cc1 | 71 nM | 64 nM | 34 nM | 26 nM | 42 nM | 16 nM | 13.6% and 7.6% and 18.8%
Cc1nn(C)c2nc3ccccc3c(Nc3ccc(C(=O)O)cc3)c12 | > 10000 nM | > 10000 nM | > 10000 nM |  |  |  | 
CC(=O)c1cccc(Nc2c3c(nc4ccccc24)CCC3)c1 | 450 nM | 660 nM | 440 nM | 560 nM | 500 nM | 170 nM | 
COC(=O)c1ccc(N(C)c2c3ccccc3nc3c2c(C)nn3C)cc1 | 5210 nM | 6080 nM | 1330 nM |  |  |  | 
CC(=O)c1ccc(Nc2c3ccccc3nc3c2c(C(C)C)nn3C)cc1 | > 10000 nM | > 10000 nM | > 10000 nM |  |  |  | 
